This is a sample that favours compounds with a hit; in the whole collection about 4.7% have one here.
SKN-1 inh: blocks SKN-1 activity in C. elegans. C. elegans VP596 Pgst-4::GFP/RFP ratio, acrylamide-induced, 24 h. inhibition, % at 21.8 µM. hit rate 0.49% among 360,000;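 active = interference check ratio from 0.5 to 1.5 plus GFP to RFP signal ratio inhibition reaching or exceeding a fixed threshold, cut at about 30% in these data, passing the limit was not always enough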
MT1-MMP act inh: blocks activation of human MT1-MMP | hit rate 0.061% among 360,000 | GFP/RFP ratio change, % at 20 µM | P50281 | AID 651647 | HT1080 RFP-PRO-GFP cells, GFP/RFP ratio fluorescence, overnight; percent of plate control window, DMSO zero;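 active = GFP/RFP ratio change of at least 30% with cell ATP level not reduced by more than half and red fluorescence within 50% of control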
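system = RFP-PRO-GFP reporter HT1080 cells | dosing = 20 µM single dose, 1% DMSO | timing = overnight cell settling, then overnight compound exposure, 37 °C, 5% CO2 | read-out basis = GFP/RFP fluorescence ratio | controls = DMSO and RFP-L50D-GFP cell wells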
MPTP inh: permeability transition pore inhibition; isolated mouse mitochondria, Ca2+ swelling absorbance, 30 min; inhibition, % at 10 µM; hit rate 1.4% among 360,000;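 active = inhibition of 50% or more, scaled per plate between neutral and stimulator controls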;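 note: 0% = DMSO wells given calcium and 100% = 1 mM EGTA wells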
ADAM10 inh: inhibitors of human ADAM10 | O14672 | recombinant ADAM10, EDANS/DABCYL FRET peptide cleavage, 3 h | inhibition, % at 7 µM | hit rate 0.62% among 370,000;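 active = inhibition above a per-campaign cutoff equal to the mean of compounds falling between control-based bounds plus 3 SD, cut at about 20% in these data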;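 note: 0% = DMSO wells while the 100% control is not disclosed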
GRIN3A LBD mod: NR3A (human) ligand-binding domain modulation; AID 1259313; Tm shift relative to glycine control, % at 25 µM; hit rate 2.5% among 340,000; NR3A LBD differential scanning fluorimetry, Tm shift; 0% = protein alone, 100% = glycine-bound protein;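 active = melting temperature shift of at least 10% of the positive control shift, at one fixed dose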
ADAM17 inh: inhibitors of human ADAM17. P78536. recombinant ADAM17, EDANS/DABCYL FRET peptide cleavage. inhibition, % at 6.95 µM. hit rate 0.83% among 370,000. AID 720648;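 active = inhibition above the mean of compounds lying between control limits plus 3 SD, set per campaign, cut at about 8.5% in these data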;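 note: 0% = DMSO-only wells as the low control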
Target sequence (P78536 215-824 limits assumed): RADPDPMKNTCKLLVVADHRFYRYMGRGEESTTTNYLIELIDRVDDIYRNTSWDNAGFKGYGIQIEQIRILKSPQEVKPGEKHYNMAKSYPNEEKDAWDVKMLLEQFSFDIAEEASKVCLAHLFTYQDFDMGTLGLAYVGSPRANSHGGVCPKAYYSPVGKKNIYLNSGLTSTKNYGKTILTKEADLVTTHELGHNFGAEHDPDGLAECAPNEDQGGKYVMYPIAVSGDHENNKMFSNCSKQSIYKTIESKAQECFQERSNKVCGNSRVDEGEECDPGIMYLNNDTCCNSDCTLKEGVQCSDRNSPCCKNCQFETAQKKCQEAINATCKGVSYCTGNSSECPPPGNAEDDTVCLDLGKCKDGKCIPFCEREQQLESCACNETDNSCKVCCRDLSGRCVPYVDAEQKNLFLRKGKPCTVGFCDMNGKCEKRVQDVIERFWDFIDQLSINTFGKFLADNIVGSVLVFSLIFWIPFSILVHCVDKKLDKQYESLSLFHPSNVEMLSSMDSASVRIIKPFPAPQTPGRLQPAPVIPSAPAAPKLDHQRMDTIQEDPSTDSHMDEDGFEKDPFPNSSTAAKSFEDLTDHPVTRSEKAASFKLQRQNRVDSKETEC
An asterisk follows results filed as active; i = inactive; · = no result given.

SMILES	SKN-1 inh	MT1-MMP act inh	MPTP inh	ADAM10 inh	GRIN3A LBD mod	ADAM17 inh
Cn1c(CCNC(=O)c2cc(COc3ccc(F)c(F)c3)on2)nc2ccccc21	3	-1	-2	-4	0	-1
Cc1oc(-c2ccccc2)cc1C(=O)Nc1ccc2ccccc2c1	-11	1	0	-2	15*	-2
OCC1(Cc2ccc(F)cc2)CCCN(CCc2ccccc2)C1 (centres undefined)	14	1	1	4	-3	0
Cc1cccn2c(=O)c(C=O)c(N3CCCCCC3)nc12	37*	-6	1	·	-2	·
Cc1cc(C(=O)Nn2c(C)nc3ccccc3c2=O)ccc1[N+](=O)[O-]	1	0	0	-3	-1	-4
O=C(COc1ncnc2c(Cl)cc(Cl)cc12)Nc1cc([N+](=O)[O-])ccc1Cl	-3	6	4	4	14*	4
CCCc1nc(C)cc(N2CCN(c3ccccc3)CC2)n1	12	4	0	4	-8	-4
CC(O)c1ccc2c(c1)OCCOCCN(C)CCOCCO2 (centres undefined)	7	0	-3	-4	0	-10
CCN(CC(=O)Nc1c(F)cccc1F)C(=O)C1CCN(C(=O)c2ccc(Cl)cc2)CC1	1	-1	-2	0	1	-1
C1=C[C@@H]2CCN(Cc3ccccc3)Cc3cccc(c32)C1	3	-23	0	-111	-2	-35
N#Cc1ccc(/C=C/C(=O)c2ccccc2)cc1	19	5	0	7	12*	5
O=C(Nc1ccc(Oc2ccc3c(c2)C(=O)N(c2ccc(O)cc2)C3=O)cc1)c1cccs1	-11	-2	5	13	16*	1
Cc1ccc(Nc2nc3ccccc3s2)cc1	7	-4	2	8	22*	5
CC(=O)Nc1cccc(NC(=O)c2cccc(-c3ccc(O)cc3)c2)c1	-3	-14	-1	7	10*	0
O=C(CCc1ccc(S(=O)(=O)N2CCOCC2)cc1)NCCc1ccccn1	15	-2	1	-2	-1	-2
CN(CC(=O)Nc1nc2ccccc2s1)S(=O)(=O)c1ccc(Cl)cc1	36*	-3	11	9	-7	2
Cc1cccc(Cn2c(Sc3nc(C)cs3)nc3c2c(=O)[nH]c(=O)n3C)c1	40*	-6	4	5	0	0
O=C(CSc1ccc(-c2ccc(Cl)cc2)nn1)Nc1ccc2c(c1)OCCO2	6	3	3	4	12*	4
CCc1ccc(NC(=O)Cc2ccc(NC3=NC4CS(=O)(=O)CC4S3)cc2)cc1 (centres undefined)	3	1	-1	-6	10*	-4
COc1cc2ncnc(NCc3ccccc3)c2cc1OC	-7	0	-2	-3	-1	-1
Nc1cc(S(=O)(=O)N2CCCCC2)ccc1N1CCOCC1	-10	5	-2	-5	-1	4
COc1ccccc1NC(=O)CSc1nnc(-c2ccncc2)o1	40*	-2	0	1	-1	-3
O=C(Cc1cn2ccsc2n1)Nc1nc2c(s1)CN(Cc1ccccc1)CC2	-7	-8	-1	-27	0	-16
O=C(Nc1cccc(NC(=O)c2ccccc2[N+](=O)[O-])n1)c1ccccc1[N+](=O)[O-]	2	5	2	-9	-4	-1
COCCCNC(=O)COc1ccc2oc3c(c2c1)CCCC3	36*	1	0	-4	-1	-2
SMILES	SKN-1 inh	MT1-MMP act inh	MPTP inh	ADAM10 inh	GRIN3A LBD mod	ADAM17 inh
COC(=O)CC1C(=O)NCCN1C(=S)NC(=O)c1sc2ccccc2c1Cl (centres undefined)	-7	1	2	-2	0	-3
CC(=O)NCCC(=O)Nc1cc(S(=O)(=O)Nc2ccc(Cl)cc2)ccc1N1CCCC1	7	1	0	5	-6	2
CCN1CCN(C(c2ccc(C(F)(F)F)cc2)c2ccc3cccnc3c2O)CC1 (centres undefined)	-7	7	0	9	4	4
Nc1ccc2c(c1)C(=O)c1ccc(Br)cc1-2	-14	2	2	-7	26*	-2
C[C@H](CO)N1C[C@H](C)[C@@H](CN(C)C(=O)Nc2ccc(C(F)(F)F)cc2)Oc2c(NC(=O)Nc3ccc(C(F)(F)F)cc3)cccc2C1=O	1	3	0	29*	28*	12*
CC(=O)Nc1cccc(-c2csc(C(NC(C)=O)c3ccc(F)c(F)c3)n2)c1 (centres undefined)	32	1	1	9	·	1
